Data taken from ChEMBL document CHEMBL5260841, “Discovery of N-(4-(6-Acetamidopyrimidin-4-yloxy)phenyl)-2-(2-(trifluoromethyl)phenyl)acetamide (CHMFL-FLT3-335) as a Potent FMS-like Tyrosine Kinase 3 Internal Tandem Duplication (FLT3-ITD) Mutant Selective Inhibitor for Acute Myeloid Leukemia” (J Med Chem, 2019).

Columns and labels:
[1] = test system: MV4-11; test: Inhibition of AKT phosphorylation at Thr308 residue in human MV4-11 cells harboring FLT3-ITD mutant incubated for 4 hrs by Western blot analysis; assay type: cell-based; settings: dose 0.01-3 µM
Procedure, shortened: (§1)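 Cells were exposed to the compound at a series of concentrations for 4 h, and whole-cell lysates were analysed by Western blot. MV4-11 cells were grown in IMDM with 10% FBS. MOLM13 and MOLM14 cells were grown in RPMI 1640 with 10% FBS. All cultures were kept at 37 °C with 5% CO2.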

[2] = Cytotoxicity against CHL cells assessed as inhibition of cell growth; assay type: toxicity, cell-based, Cricetulus griseus; settings: chinese hamster
[3] = molecular target: Mitogen-activated protein kinase kinase kinase kinase 1 (Homo sapiens, UniProt Q92918); test: Inhibition of HPK1 (unknown origin) preincubated for 60 mins followed by ATP addition and measured after 1 hr by ADP-Glo assay
[4] = test system: BaF3; test: Antiproliferative activity against mouse BaF3 cells transfected with FLT3 ITD F691L mutant assessed as cell growth inhibition incubated for 72 hrs by CCK-8 assay; assay type: functional
Procedure, shortened: (§2)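 Kinase-transformed isogenic BaF3 lines grown in RPMI 1640 with 10% FBS, 2% L-glutamine and pen/strep at 37 °C, 5% CO2. Seeded at 1500-3000 cells/well and treated with a compound concentration series for 72 h. Viability read by CCK8 absorbance at 450 nm.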

[5] = test system: MV4-11; test: Antitumor activity against human MV4-11 cells xenografted in nu/nu mouse assessed as suppression of cell proliferation administered orally via gavage for 28 days by ki67 staining based immunohistochemical analysis; assay type: functional; settings: dose 25-100 mg/kg/day, route po, time 28.0 day
Procedure, shortened: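 Tumours taken from MV4-11 xenograft mice after 28 days of daily oral dosing. Tissue stained with HE, Ki-67 (proliferation) and TUNEL (apoptosis), and treated groups compared with the vehicle group.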

[6] = AUC (0 to infinity) in Sprague-Dawley rat at 1 mg/kg, iv; assay type: ADME, organism-based; design: dose 1 mg/kg, route iv; settings: in vivo
Procedure, shortened: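 Sprague-Dawley rats dosed IV at 1 mg/kg or by oral gavage at 10 mg/kg. Parameters from plasma exposure: AUC(0-t), AUC(0-∞), MRT, T1/2, Tmax, Vz, CLz, Cmax. Values are mean ± SD from three animals.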

[7] = test system: MOLM-14; test: Inhibition of AKT phosphorylation at Thr308 residue in human MOLM-14 cells harboring FLT3-ITD mutant incubated for 4 hrs by Western blot analysis; assay type: cell-based; settings: dose 0.01-3 µM; procedure, shortened: as §1
[8] = test system: BaF3; test: Antiproliferative activity against mouse BaF3 cells transfected with FLT3 ITD D835del mutant assessed as cell growth inhibition incubated for 72 hrs by CCK-8 assay; assay type: functional; procedure, shortened: as §2
[9] = molecular target: T1, Receptor-type tyrosine-protein kinase FLT3 (Homo sapiens, UniProt P36888); test: Inhibition of FLT3 (unknown origin) preincubated for 60 mins followed by ATP addition and measured after 1 hr by ADP-Glo assay
T1 sequence (P36888 whole entry): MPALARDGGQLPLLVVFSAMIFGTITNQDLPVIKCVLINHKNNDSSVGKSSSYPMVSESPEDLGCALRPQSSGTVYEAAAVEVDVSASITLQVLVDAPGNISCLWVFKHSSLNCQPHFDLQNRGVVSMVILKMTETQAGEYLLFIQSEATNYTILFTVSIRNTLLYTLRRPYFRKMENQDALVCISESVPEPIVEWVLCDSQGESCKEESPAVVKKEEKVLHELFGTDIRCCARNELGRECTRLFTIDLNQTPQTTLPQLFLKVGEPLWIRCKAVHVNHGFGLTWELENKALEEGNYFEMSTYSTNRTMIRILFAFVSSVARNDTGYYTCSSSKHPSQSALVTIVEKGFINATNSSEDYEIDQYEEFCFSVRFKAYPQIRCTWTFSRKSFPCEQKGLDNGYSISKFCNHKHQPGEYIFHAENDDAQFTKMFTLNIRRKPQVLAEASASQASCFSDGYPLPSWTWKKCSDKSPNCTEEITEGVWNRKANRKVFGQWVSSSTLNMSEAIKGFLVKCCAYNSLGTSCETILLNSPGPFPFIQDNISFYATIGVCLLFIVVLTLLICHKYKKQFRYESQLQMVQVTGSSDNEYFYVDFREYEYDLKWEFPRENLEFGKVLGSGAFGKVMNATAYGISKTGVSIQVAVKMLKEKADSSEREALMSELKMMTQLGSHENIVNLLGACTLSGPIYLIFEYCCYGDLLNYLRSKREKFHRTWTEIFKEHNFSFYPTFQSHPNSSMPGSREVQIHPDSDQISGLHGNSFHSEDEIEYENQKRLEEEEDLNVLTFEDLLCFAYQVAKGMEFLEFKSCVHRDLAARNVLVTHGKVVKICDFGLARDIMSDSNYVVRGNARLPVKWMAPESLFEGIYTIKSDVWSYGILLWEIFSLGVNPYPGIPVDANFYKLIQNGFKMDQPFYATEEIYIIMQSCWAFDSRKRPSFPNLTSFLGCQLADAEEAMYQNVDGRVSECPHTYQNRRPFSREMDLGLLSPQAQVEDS

[10] = MRT (0 to t) in Sprague-Dawley rat at 1 mg/kg, iv; assay type: ADME, organism-based; settings: in vivo
Procedure, shortened: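 Sprague-Dawley rats were dosed either intravenously at 1 mg/kg or by oral gavage at 10 mg/kg. Plasma PK parameters were AUC(0-t), AUC(0-∞), MRT(0-t), T1/2, Tmax, Vz, CLz, Cmax and F%. Values are the mean ± SD of three independent animals.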

[11] = molecular target: Receptor-type tyrosine-protein kinase FLT3 (Homo sapiens, UniProt P36888, ITD); test: Inhibition of FLT3 ITD mutant (unknown origin) preincubated for 60 mins followed by ATP addition and measured after 1 hr by ADP-Glo assay

Sequence of Mitogen-activated protein kinase kinase kinase kinase 1 (Q92918 whole entry): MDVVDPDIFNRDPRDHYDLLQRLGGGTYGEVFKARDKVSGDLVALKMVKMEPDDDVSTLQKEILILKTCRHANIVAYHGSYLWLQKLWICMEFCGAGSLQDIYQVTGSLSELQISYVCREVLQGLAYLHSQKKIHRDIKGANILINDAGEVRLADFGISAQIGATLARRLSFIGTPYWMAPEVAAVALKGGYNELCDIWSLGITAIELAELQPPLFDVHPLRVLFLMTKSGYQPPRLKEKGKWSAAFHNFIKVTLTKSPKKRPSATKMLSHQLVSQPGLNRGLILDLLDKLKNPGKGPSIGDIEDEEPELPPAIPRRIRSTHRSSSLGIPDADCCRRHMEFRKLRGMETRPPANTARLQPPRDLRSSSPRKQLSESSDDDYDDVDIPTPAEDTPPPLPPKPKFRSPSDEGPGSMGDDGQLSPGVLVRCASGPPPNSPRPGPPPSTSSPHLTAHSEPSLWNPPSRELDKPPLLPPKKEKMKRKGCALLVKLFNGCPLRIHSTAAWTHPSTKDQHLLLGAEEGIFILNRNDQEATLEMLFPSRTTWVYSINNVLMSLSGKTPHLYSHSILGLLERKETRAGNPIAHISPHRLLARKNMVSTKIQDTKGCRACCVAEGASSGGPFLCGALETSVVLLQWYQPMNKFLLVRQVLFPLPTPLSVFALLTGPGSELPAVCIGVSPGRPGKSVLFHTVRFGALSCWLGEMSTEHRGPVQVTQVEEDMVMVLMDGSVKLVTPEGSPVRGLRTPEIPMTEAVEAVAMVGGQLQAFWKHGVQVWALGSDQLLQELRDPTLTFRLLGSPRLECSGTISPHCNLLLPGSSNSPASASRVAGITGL

With `CC(=O)Nc1cc(Oc2ccc(NC(=O)Cc3ccccc3C(F)(F)F)cc2)ncn1` the inhibition [1] was “Dose-Dependent Effect”, the GI50 [2] was greater than 10 µM and the IC50 [3] was greater than 10 µM. The GI50 [4] was greater than 10 µM, the Activity [5] was “Dose-Dependent Effect” and the AUC(0-inf) [6] was 1590 ng·h/mL. The inhibition [7] was “Dose-Dependent Effect”, the GI50 [8] was greater than 10 µM and the IC50 [9] was 0.0908 µM. For the same compound, the MRT last [10] was 1.9 h and the IC50 [11] was 0.0239 µM.
